From ChEMBL document CHEMBL3627694, “Estrogenic activity of bis(4-hydroxyphenyl)methanes with cyclic hydrophobic structure” (Bioorg Med Chem, 2015)

Legend:
[1] = target: T1, Estrogen receptor (Homo sapiens) (UniProt P03372); experiment: Displacement of [6,7-3H]17 beta-estradiol from human recombinant ER alpha assessed as relative binding affinity incubated for 18 hrs at 4 degC by radiometric binding assay relative to estradiol
T1 sequence (whole entry): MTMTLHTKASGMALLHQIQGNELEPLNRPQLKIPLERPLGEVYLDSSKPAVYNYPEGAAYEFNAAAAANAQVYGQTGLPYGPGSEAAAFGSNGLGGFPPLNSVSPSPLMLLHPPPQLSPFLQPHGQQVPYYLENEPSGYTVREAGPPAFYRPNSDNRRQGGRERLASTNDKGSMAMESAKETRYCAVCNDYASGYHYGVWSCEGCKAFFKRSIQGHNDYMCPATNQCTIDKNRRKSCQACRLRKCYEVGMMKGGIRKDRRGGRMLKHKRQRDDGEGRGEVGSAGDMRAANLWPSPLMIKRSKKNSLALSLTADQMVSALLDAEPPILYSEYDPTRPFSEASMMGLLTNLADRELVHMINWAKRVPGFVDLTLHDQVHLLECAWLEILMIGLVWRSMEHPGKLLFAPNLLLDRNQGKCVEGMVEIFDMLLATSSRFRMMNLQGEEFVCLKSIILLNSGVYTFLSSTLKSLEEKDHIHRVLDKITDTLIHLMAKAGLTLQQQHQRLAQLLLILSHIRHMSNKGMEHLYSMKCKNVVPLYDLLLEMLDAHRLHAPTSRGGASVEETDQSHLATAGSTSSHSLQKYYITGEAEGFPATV
In short: (§1)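 Human recombinant ERα or ERβ, 0.5 µg/tube, in buffer of 20 mM Tris–HCl pH 8.0, 0.3 M NaCl, 1 mM EDTA, 10 mM 2-mercaptoethanol, 0.2 mM PMSF. Incubated with 4 nM [6,7-³H]17β-estradiol ± unlabeled competitor, 4 °C, 18 h, in duplicate. Collected on nitrocellulose filter, washed, read by liquid scintillation. RBA taken with estradiol as 100; […] is the ERβ/ERα RBA ratio.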

[2] = target: Estrogen receptor beta (Homo sapiens) (UniProt Q92731); experiment: Displacement of [6,7-3H]17 beta-estradiol from human recombinant ER beta assessed as relative binding affinity incubated for 18 hrs at 4 degC by radiometric binding assay relative to estradiol; in short: as §1
Homo sapiens = species on record: Homo sapiens; experiment: Ratio of RBA for human recombinant ER beta to RBA for human recombinant ER alpha; in short: as §1
MCF7 [3] = experiment: Estrogenic activity in human MCF7 cells assessed as increase in cell proliferation incubated for 4 days by WST-8 assay; type: functional, cell-based; details: MCF7, 96 h
In short: (§2)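 MCF-7 cells kept in D-MEM with 10% FBS at 37 °C, 5% CO2. Before assay, switched to phenol red-free low-glucose D-MEM with 5% sFBS and seeded at 2000 cells/well. Serial dilutions, 1×10^-13 to 1×10^-6 M, given alone, DMSO as control. 4 days in triplicate, medium replaced after 2 days. WST-8 added, absorbance at 450 nm after 2–4 h. EC50 from sigmoidal curves; Emax relative to E2 as 100.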

MCF7 [4] = experiment: Anti-estrogenic activity in human MCF7 cells assessed as reduction in estradiol-induced increase in cell proliferation incubated for 4 days by WST-8 assay; type: functional, cell-based; details: MCF7, 96 h
In short: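 MCF-7 cells in phenol red-free low-glucose D-MEM with 5% sFBS, 2000 cells/well. Serial dilutions, 1×10^-13 to 1×10^-6 M, given with 0.1 nM estradiol, DMSO as control. 4 days in triplicate, medium with compound and estradiol renewed at day 2. Growth read by WST-8, absorbance at 450 nm after 2–4 h. IC50 from sigmoidal dose–response curves.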

MCF7 [5] = experiment: Estrogenic activity in human MCF7 cells assessed as increase in cell proliferation incubated for 4 days by WST-8 assay relative to estradiol; type: functional; details: MCF7, 96 h; in short: as §2

Sequence of Estrogen receptor beta (Homo sapiens) (Q92731 whole entry): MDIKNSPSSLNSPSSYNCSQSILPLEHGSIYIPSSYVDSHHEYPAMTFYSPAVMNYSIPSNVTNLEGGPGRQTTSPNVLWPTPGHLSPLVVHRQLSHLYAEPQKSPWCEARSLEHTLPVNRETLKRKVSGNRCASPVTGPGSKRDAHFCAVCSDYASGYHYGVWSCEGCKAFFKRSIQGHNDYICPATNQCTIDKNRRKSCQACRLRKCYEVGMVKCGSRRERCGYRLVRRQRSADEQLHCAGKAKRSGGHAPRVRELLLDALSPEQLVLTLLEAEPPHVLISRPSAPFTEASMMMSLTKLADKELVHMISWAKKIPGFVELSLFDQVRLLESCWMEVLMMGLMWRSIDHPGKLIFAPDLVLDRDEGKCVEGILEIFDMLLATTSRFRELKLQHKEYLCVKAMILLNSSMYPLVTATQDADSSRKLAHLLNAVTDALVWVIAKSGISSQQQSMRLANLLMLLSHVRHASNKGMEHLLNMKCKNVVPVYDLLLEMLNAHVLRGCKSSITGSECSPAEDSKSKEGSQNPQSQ

Compound	RBA [1] [%]	RBA [2] [%]	Ratio (Homo sapiens)	EC50 (MCF7 [3]) [nM]	IC50 (MCF7 [4]) [nM]	Emax (MCF7 [5]) [%]
CC1(C)CCC(C(c2ccc(O)cc2)c2ccc(O)cc2)CC1	3.64	3.02	1.2	68.4	> 1000	72
Oc1ccc(C(c2ccc(O)cc2)C2CCC(Cl)(Cl)CC2)cc1	0.662	0.158	0.2	304	> 1000	78
Oc1ccc(C(c2ccc(O)cc2)C2CCC3(CC2)OCCO3)cc1	0.465	0.219	0.5	–	> 1000	22
CC1(C)CCCC(C(c2ccc(O)cc2)c2ccc(O)cc2)C1 (stereo unspecified)	98.8	30.7	0.3	2.4	64.9	74
Oc1ccc(C(c2ccc(O)cc2)C2CCCC3(CCCCC3)C2)cc1 (stereo unspecified)	21.9	29.3	1.3	0.8	> 1000	74
Oc1ccc(C(c2ccc(O)cc2)C2CCC(F)(F)CC2)cc1	2.71	3.93	1.3	22.5	> 1000	80
Oc1ccc(C(c2ccc(O)cc2)C2CCCC(F)(F)C2)cc1 (stereo unspecified)	5.78	4.29	0.7	16.6	19.6	58
CC1(C)CC(C(c2ccc(O)cc2)c2ccc(O)cc2)CC(C)(C)C1	28.4	35.2	1.2	–	63.1	32
Oc1ccc(C(c2ccc(O)cc2)C2CCC(Br)(Br)CC2)cc1	0.957	0.18	0.2	211	> 1000	64
Oc1ccc(C(c2ccc(O)cc2)C2CCCC2)cc1	4.61	13.7	3	48.8	> 1000	69
Oc1ccc(C(c2ccc(O)cc2)C2CCCCC2)cc1	6.71	15.5	2.3	54.1	> 1000	79
Oc1ccc(C(c2ccc(O)cc2)C2CCCC3(C2)SCCCS3)cc1 (stereo unspecified)	50.6	8.43	0.2	0.39	> 1000	80
Oc1ccc(C(c2ccc(O)cc2)C2CCCC(Cl)(Cl)C2)cc1 (stereo unspecified)	15.3	15.7	1	4.6	> 1000	70
